Assay results taken from ChEMBL document CHEMBL3392986, “Hydroxamic acids block replication of hepatitis C virus” (J Med Chem, 2015).
Calls of active or inactive are those of the source. The calls are words filed in the database; no cut-off is given here.

Legend:
[1] = biological target: Matrix metalloproteinase-14 (Homo sapiens) (UniProt P50281); experiment: Inhibition of human recombinant […] catalytic domain (112 to 298 aa) expressed in Escherichia coli
[2] = biological target: T1, Polyamine deacetylase HDAC10 (Homo sapiens) (UniProt Q969S8); experiment: Inhibition of full length N-terminal GST-tagged human HDAC10 (amino acids 1 to 631 ) expressed in baculovirus expression system assessed as inhibition of fluorophore 7-amino-4-methylcoumarin release by fluorescence assay
T1 sequence (whole entry): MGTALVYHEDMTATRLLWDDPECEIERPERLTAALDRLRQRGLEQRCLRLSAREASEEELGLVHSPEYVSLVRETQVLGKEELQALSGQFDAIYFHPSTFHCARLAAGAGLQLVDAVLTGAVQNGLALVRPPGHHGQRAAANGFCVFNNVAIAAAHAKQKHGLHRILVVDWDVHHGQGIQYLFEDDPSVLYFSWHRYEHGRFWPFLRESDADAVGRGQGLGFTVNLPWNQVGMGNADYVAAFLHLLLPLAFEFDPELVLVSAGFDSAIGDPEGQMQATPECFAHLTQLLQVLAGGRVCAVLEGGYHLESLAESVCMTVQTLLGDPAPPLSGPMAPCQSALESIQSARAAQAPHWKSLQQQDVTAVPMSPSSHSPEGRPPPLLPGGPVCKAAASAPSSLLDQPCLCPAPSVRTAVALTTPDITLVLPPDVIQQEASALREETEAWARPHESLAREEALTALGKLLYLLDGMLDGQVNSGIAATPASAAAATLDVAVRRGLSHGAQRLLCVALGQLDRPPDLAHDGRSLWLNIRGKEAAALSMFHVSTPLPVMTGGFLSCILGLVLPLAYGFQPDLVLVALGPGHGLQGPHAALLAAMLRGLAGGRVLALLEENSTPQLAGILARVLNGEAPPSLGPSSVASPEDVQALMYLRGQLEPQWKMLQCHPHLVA

[3] = biological target: T2, Histone deacetylase 8 (Homo sapiens) (UniProt Q9BY41); experiment: Inhibition of full length human HDAC8 expressed in Escherichia coli assessed as inhibition of fluorophore 7-amino-4-methylcoumarin release by fluorescence assay
T2 sequence (whole entry): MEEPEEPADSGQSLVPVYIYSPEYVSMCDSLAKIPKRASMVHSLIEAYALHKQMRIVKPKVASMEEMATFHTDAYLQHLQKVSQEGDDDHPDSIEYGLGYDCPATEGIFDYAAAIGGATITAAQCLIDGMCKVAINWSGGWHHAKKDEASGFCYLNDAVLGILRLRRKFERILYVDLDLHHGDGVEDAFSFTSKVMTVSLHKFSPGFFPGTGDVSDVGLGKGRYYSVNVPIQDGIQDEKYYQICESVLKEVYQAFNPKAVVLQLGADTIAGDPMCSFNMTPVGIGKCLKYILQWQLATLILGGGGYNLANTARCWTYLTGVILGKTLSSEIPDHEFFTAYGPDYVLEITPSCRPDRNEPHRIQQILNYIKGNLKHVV

Hepatitis C virus = experiment: Antiviral activity against HCV genotype 1b infected in human Huh7 cells assessed as reduction in viral RNA level at 2 uM after 3 days by RT-qPCR; type: functional, Hepacivirus hominis, Huh-7; design: scale not given: the % may be the effect or the level left
Method in brief: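 Replicon-bearing Huh7 cells, 6 X 10^3 per well, exposed to compound in DMSO or DMSO alone for three days at 37 °C/5% CO2. Replicon RNA quantified by TaqMan Cells-to-CT RT-qPCR with NS5B primers/probe, using GAPDH in parallel wells as reference. Level relative to DMSO-treated cells calculated as 2-∆∆CT. Triplicate wells.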

Hepacivirus hominis = experiment: Inhibition of HCV NS5B RNA dependent RNA polymerase
[4] = biological target: T3, Histone deacetylase 11 (Homo sapiens) (UniProt Q96DB2); experiment: Inhibition of N-terminal GST-tagged human HDAC11 expressed in baculovirus expression system assessed as inhibition of fluorophore 7-amino-4-methylcoumarin release by fluorescence assay
T3 sequence (whole entry): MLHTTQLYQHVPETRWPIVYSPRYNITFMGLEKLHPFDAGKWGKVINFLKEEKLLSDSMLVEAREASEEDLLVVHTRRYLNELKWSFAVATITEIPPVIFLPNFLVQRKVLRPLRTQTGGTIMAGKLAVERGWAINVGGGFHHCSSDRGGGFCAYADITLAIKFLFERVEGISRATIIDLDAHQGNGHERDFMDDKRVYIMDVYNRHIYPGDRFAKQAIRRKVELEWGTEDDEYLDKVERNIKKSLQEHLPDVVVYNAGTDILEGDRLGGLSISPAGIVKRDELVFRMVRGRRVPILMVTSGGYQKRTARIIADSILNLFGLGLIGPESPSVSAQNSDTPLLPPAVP

[5] = biological target: Histone deacetylase 9 (Homo sapiens) (UniProt Q9UKV0); experiment: Inhibition of full length C-terminal His-tagged human HDAC9 (amino acids 604 to 1066 ) expressed in baculovirus expression system assessed as inhibition of fluorophore 7-amino-4-methylcoumarin release by fluorescence assay
[6] = biological target: Disintegrin and metalloproteinase domain-containing protein 17 (Homo sapiens) (UniProt P78536); experiment: Inhibition of human recombinant TACE catalytic domain (215 to 671 aa) expressed in Escherichia coli
[7] = biological target: Histone deacetylase 4 (Homo sapiens) (UniProt P56524); experiment: Inhibition of N-terminal GST-tagged human HDAC4 (amino acids 627 to 1085) expressed in baculovirus expression system assessed as inhibition of fluorophore 7-amino-4-methylcoumarin release by fluorescence assay
[8] = biological target: Hepatitis C virus serine protease, NS3/NS4A (Hepatitis C virus) (UniProt D2K2A8+A3EZI9); experiment: Inhibition of HCV NS3/4A protease; details: Hepacivirus hominis
[9] = biological target: Macrophage metalloelastase (Homo sapiens) (UniProt P39900); experiment: Inhibition of human recombinant MMP12 catalytic domain (99 to 271 aa) expressed in Escherichia coli
[10] = biological target: Histone deacetylase 5 (Homo sapiens) (UniProt Q9UQL6); experiment: Inhibition of full length N-terminal GST-tagged human HDAC5 expressed in baculovirus expression system assessed as inhibition of fluorophore 7-amino-4-methylcoumarin release by fluorescence assay
Histone deacetylase 5 (Homo sapiens), sequence (Q9UQL6 whole entry): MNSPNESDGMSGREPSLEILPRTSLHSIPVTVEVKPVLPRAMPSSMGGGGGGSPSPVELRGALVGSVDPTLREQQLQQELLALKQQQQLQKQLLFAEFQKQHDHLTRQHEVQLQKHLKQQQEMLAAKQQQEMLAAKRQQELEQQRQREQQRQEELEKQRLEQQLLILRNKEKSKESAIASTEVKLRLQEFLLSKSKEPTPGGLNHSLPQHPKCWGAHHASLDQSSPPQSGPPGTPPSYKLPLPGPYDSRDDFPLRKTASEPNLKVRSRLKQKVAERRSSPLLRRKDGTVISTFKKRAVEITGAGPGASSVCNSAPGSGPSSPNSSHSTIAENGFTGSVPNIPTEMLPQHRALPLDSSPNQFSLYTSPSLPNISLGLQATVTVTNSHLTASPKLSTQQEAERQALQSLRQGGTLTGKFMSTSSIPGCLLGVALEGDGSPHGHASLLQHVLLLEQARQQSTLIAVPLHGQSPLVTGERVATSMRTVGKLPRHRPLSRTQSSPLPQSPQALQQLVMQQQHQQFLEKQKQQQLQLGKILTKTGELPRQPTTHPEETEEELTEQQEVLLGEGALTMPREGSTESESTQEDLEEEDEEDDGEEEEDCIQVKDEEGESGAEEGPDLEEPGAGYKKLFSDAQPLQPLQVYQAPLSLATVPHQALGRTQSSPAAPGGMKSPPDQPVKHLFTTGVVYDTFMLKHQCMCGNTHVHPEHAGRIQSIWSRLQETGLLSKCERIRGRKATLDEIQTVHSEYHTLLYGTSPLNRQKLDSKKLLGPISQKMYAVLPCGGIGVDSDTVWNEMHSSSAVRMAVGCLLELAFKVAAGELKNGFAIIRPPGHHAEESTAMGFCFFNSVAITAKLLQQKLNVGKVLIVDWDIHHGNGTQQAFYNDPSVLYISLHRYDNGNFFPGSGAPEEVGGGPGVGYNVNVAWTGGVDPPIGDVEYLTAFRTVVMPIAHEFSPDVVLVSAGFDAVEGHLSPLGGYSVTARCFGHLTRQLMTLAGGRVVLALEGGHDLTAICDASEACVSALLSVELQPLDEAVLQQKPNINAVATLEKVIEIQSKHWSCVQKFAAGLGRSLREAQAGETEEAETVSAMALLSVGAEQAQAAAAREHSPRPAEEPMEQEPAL

Histone deacetylase 9 (Homo sapiens), sequence (Q9UKV0 whole entry, the tested form may be a part): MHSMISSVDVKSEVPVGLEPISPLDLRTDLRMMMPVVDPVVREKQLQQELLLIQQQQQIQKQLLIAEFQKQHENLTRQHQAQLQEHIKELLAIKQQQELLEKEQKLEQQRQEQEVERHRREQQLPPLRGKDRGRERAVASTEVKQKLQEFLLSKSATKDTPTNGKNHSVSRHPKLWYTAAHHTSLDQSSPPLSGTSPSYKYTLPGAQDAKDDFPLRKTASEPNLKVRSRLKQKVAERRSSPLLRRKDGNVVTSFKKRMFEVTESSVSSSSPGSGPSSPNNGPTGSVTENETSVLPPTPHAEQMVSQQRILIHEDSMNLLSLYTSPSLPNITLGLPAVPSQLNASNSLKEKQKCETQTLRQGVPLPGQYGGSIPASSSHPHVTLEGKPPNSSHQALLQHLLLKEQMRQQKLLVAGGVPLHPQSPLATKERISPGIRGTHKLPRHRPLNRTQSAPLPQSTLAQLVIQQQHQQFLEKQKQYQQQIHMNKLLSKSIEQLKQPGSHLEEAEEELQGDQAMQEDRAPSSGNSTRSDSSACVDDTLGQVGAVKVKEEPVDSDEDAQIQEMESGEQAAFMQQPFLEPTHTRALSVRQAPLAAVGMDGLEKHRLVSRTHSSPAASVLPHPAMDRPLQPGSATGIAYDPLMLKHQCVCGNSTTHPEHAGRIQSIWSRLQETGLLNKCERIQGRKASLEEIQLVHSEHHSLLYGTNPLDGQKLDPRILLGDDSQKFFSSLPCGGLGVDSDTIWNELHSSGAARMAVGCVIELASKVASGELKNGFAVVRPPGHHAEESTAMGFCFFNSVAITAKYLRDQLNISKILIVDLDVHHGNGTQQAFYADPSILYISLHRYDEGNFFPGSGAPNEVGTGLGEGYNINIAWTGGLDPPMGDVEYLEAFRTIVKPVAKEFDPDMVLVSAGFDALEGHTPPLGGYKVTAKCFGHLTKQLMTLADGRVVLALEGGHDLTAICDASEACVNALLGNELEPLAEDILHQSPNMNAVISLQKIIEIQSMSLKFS
Histone deacetylase 4 (Homo sapiens), sequence (P56524 whole entry, the tested form may be a part): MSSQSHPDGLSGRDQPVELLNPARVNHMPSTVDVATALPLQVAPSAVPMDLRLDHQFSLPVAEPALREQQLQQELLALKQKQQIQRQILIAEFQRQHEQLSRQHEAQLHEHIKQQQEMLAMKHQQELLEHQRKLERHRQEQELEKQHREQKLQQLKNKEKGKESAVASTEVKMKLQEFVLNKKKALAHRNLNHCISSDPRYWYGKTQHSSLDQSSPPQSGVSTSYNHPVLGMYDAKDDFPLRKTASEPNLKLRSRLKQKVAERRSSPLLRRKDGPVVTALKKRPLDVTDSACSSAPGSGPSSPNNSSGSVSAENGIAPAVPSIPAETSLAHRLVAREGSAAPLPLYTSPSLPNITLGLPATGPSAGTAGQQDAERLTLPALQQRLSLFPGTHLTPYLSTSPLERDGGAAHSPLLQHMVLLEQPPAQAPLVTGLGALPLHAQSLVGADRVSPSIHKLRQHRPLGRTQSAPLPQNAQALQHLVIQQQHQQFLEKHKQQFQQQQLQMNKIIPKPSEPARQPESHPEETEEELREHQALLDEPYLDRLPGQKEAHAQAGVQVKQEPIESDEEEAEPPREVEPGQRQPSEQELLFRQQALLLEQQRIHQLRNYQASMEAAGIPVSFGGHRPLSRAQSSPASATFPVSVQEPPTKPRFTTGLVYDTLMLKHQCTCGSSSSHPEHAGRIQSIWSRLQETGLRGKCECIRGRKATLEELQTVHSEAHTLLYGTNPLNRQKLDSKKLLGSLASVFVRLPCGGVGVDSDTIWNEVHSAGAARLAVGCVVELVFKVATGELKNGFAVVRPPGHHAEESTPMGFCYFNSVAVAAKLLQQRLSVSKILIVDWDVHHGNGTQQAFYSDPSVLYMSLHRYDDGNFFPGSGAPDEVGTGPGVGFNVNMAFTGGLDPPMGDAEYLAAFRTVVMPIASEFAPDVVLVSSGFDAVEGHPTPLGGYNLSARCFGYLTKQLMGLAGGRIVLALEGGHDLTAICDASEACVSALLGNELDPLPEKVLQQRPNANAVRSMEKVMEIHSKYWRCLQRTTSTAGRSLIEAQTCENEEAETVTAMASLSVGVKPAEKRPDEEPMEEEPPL
Macrophage metalloelastase (Homo sapiens), sequence (P39900 106-470 limits assumed): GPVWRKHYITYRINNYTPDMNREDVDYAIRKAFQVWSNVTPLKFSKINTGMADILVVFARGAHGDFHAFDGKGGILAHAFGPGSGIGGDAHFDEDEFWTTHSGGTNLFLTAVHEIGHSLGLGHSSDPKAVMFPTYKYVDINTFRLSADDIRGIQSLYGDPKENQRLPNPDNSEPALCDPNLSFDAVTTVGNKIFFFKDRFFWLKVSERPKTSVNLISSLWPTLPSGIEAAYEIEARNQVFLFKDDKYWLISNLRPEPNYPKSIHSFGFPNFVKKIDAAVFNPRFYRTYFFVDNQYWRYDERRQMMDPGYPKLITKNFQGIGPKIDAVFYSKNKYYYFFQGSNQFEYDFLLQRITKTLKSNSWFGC
Disintegrin and metalloproteinase domain-containing protein 17 (Homo sapiens), sequence (P78536 whole entry, the tested form may be a part): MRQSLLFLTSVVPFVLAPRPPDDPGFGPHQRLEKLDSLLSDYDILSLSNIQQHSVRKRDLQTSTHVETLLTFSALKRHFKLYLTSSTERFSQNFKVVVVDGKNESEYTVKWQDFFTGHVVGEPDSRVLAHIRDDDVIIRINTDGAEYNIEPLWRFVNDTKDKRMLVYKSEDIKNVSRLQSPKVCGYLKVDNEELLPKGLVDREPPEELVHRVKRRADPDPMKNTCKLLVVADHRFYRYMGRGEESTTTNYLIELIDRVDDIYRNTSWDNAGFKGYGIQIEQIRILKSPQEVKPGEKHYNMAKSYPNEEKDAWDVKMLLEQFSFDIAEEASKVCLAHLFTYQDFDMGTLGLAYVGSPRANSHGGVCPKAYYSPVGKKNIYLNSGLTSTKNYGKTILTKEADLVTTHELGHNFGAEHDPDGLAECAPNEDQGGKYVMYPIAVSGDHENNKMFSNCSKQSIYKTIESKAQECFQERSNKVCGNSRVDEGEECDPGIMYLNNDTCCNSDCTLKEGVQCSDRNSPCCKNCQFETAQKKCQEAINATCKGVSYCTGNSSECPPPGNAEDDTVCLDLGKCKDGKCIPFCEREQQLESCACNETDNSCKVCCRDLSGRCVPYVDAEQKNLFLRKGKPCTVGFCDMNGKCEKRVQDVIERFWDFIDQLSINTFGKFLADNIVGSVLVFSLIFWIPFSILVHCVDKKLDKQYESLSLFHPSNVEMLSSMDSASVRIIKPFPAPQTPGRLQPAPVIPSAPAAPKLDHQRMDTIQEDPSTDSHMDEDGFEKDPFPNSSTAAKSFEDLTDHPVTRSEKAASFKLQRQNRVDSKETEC

For `O=C(NO)c1sc2ccccc2c1S(=O)(=O)c1ccccc1`, the inhibition [1] was “Active”, the inhibition [2] was “inactive” and the inhibition [3] was “Active”. For the same molecule, the Activity (Hepatitis C virus) was 75%, the inhibition (Hepacivirus hominis) was “inactive” and the inhibition [4] was “inactive”. The inhibition [5] was “inactive”, the inhibition [6] was “inactive” and the inhibition [7] was “inactive”. For the same molecule, the inhibition [8] was “inactive”, the inhibition [9] was “Active” and the inhibition [10] was “inactive”.
